# Bioassay records (PubChem BioAssay)
# Compounds with a hit are over-represented: about 1.4% of the library has one in this group of screens.
# UCH37 inh: human UCH37 deubiquitinating enzyme inhibition. AID 588478. Q9Y5K5. inhibition, % (no concentration beside the values). 0.33% of 330,000 active. purified proteasome/UCH37, Ub-AMC cleavage fluorescence;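 active means mean inhibition over replicate wells above about 20%, limit read from the data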;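 further: 0% = compound-free wells with enzyme and 100% = wells lacking proteasome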
#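 Material: Human UCH37 enzyme supplied as purified proteasome complex | Schedule: 30 min compound-proteasome preincubation then 25 min substrate reaction, room temperature | Detection: AMC fluorescence from Ub-AMC cleavage, excitation 355 nm, emission 460 nm | Benchmarks: Wells without proteasome as full block, compound-free enzyme plus substrate as uninhibited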
# Neddylation inh: inhibitors of human cullin neddylation; P61081+Q13564; TR-FRET cullin neddylation, biochemical; inhibition, % at 25 µM; 0.58% of 360,000 active; in the data active means inhibition above about 36%
# Target sequence (P61081 whole entry, looked up): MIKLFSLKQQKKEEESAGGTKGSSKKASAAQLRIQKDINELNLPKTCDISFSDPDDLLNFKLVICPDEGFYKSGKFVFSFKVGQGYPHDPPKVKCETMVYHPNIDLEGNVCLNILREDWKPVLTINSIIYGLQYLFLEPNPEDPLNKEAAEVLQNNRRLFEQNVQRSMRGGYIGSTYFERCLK
# Target sequence (Q13564 whole entry, looked up): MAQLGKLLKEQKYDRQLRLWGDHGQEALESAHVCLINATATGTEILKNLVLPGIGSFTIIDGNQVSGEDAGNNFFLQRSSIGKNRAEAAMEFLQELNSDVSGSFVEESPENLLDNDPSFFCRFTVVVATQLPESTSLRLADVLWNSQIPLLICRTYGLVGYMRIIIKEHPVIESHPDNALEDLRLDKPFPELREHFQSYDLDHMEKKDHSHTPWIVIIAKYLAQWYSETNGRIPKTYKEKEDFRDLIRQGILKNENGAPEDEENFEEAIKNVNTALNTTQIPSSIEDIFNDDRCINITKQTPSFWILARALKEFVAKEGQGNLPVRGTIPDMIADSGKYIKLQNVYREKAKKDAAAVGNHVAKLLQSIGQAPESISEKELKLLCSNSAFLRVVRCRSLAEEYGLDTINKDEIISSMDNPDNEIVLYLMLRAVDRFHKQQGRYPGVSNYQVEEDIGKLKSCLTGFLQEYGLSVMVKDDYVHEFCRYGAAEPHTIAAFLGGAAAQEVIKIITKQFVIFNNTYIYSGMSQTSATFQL
# Fh CTSL1 inh: cathepsin L1 inhibition, PFM18AAP counter-screen; recombinant F. hepatica cathepsin L1, Z-Leu-Arg-MCA fluorescence; inhibition, % at 5.96 µM; 0.49% of 300,000 active; AID 1906;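 active means inhibition above the mean of all tested compounds plus 3 SD, set per screening campaign, cut at about 17% in these data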;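 further: 0% = plate median of test compound wells and 100% = 1 µM Z-Phe-Ala-diazomethylketone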
# SUMO HTRF inh: blocks human SUMOylation mediated by UBC9. P63279. HTRF SUMOylation assay, SAE1/SAE2 + UBC9, in vitro. inhibition, % at 35 µM. 0.36% of 290,000 active; in the data active means inhibition above about 50%, passing the limit was not always enough
# UCH37 confirm: UCH37 Ub-AMC cleavage inhibition, confirmed. shares compounds with UCH37 inh. Proteasome-bound UCH37, Ub-AMC cleavage fluorescence. inhibition, % at 20 µM. 27% of 480 active. AID 624100;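 active means average inhibition over replicates above about 50%, so the earlier screening hit is confirmed, limit read from the data; inactive means the rest, counted as false positives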;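 further: based on cleavage rate fitted by regression over a 30 min kinetic read; 0% = proteasome plus Ub-AMC and 100% = Ub-AMC without proteasome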
# * = called active by the depositor; / = not tested or not shown.
SMILES,UCH37 inh,Neddylation inh,Fh CTSL1 inh,SUMO HTRF inh,UCH37 confirm
O=C1C=C(N2CCCCC2)c2ccccc2C1=O,90.4*,-7.6,92.5*,/,146.6*
O=C(NN=Cc1c[nH]c2ccccc12)c1cccc(O)c1,6.7,/,/,/,/
CCCCCOCC1CC(CC(C)=NNC(N)=S)C(=O)O1 (stereo not given),1.2,/,/,/,/
COC(=O)COc1ccc(S(=O)(=O)NCCC2=CCCCC2)cc1C,54.7*,3.6,3.5,-19.6,60.4*
O=S(=O)(O)c1cccc2c(N=Nc3ccc(O)c4ncccc34)cccc12,35.9*,-47.0,8.3,90.4*,39.0
S=c1[nH]c(-c2ccccc2)cn1N=Cc1ccc(Br)cc1,-24.3,/,/,/,/
COc1ccc(C(=O)Oc2cc(C=NNS(=O)(=O)c3ccccc3)ccc2OC)cc1,2.0,/,/,/,/
O=C1/C(=N\S(=O)(=O)c2cccs2)C([n+]2ccccc2)=C([O-])c2ccccc21,50.6*,-90.6,25.5*,27.4,39.6
CC(=O)C1=C(C)OC2(O)c3ccccc3C(=O)C12O (stereo not given),77.4*,-24.4,51.2*,/,70.6*
Cc1[nH][nH]c(=O)c1C(c1ccc(-c2cccc(C(=O)O)c2)o1)c1c(C)[nH][nH]c1=O,44.3*,-22.3,1.0,88.5*,70.8*
N#C/C(=C/c1ccc(N2CCOCC2)o1)C(=O)NC1CCCCC1,26.6*,-107.7,5.4,-9.9,19.3
S=c1[nH]nc(-c2cc(-c3ccccc3)n[nH]2)n1N=Cc1ccc(Cl)cc1,5.5,/,/,/,/
Cc1ccc(C=NNC(=O)C[n+]2ccccc2)s1,7.0,/,/,/,/
O=C1N=C(N2CCCC2C(=O)O)S/C1=C\c1ccco1 (stereo not given),43.2*,-15.1,1.4,25.7,12.6
COc1cc(C(=O)Oc2ccccc2C=NNC(=O)c2ccc(C)c(Cl)c2)cc(OC)c1OC,1.9,/,/,/,/
NC(=O)COC(=O)c1ccc(Cl)c(S(=O)(=O)N(Cc2ccccc2)c2ccc(Cl)cc2)c1,38.8*,-0.1,0.9,1.7,-37.3
CCOc1cccc(-c2c(C(=O)NN=Cc3ccsc3)nnn2-c2nonc2N)c1,3.0,/,/,/,/
NC(=S)N/N=C/c1ccc(-c2ccc(Cl)c(Cl)c2)o1,/,3.0,22.9*,1.2,/
O=C(NC1(O)C(=O)c2ccccc2C1=O)c1ccccc1,83.6*,-12.0,63.9*,83.9*,73.6*
CS(=O)(=O)c1ccc(S(=O)CC(=O)OCc2ccccc2)c([N+](=O)[O-])c1 (stereo not given),43.6*,-10.5,/,20.3,21.6
CCOC(=O)/C(=C\C=C1/Sc2cc(OCC)c(OCC)cc2N1CC)C(C)=O,29.5*,-315.2,6.4,-0.2,17.7
CCCCCCCCCCCCCCCC[n+]1ccc(C(N)=O)cc1,68.0*,-0.3,5.8,14.3,71.2*
O=C1Nc2c(Cl)cc(Cl)cc2C1=O,62.2*,16.2,/,/,74.6*
Cc1nnc(SCc2cc(=O)[nH]c(N3CCN(C)CC3)n2)s1,0.0,1.0,-2.4,4.8,/
O=C(NN=Cc1cc(Br)c(Br)o1)c1cccnc1,13.5,/,/,/,/
SMILES,UCH37 inh,Neddylation inh,Fh CTSL1 inh,SUMO HTRF inh,UCH37 confirm
O=C1CC2(CCCCCC2)Oc2ccc(Cl)cc21,-8.8,34.4,1.4,/,/
CC(CC(=O)Nc1ccc(C)c(Cl)c1)=NNC(=O)Cc1ccccc1,3.2,/,/,/,/
Cc1cc(Br)cc(C=NNC(=O)c2ccc3c(c2)OCO3)c1O,1.5,/,/,/,/
O=C(O)c1ccccc1NS(=O)(=O)c1ccc(NN=Cc2cccc(O)c2O)c([N+](=O)[O-])c1,32.2*,/,/,/,40.3
Clc1cccc(C=NNc2ncnc3ccccc23)c1,6.8,/,/,/,/
Cc1cc(-c2ccccc2)nc(NN=Cc2ccc(O)cc2O)n1,-2.5,/,/,/,/
COc1ccc(-c2cn3ccccc3n2)cc1[N+](=O)[O-],46.4*,-30.5,1.1,10.4,9.6
Cc1cc(C)c(S(=O)(=O)N=C2C=C(SCC(=O)O)C(=O)c3ccccc32)cc1C,48.9*,/,/,/,82.2*
CCC(=O)N(C1=C(NC(C)C)C(=O)c2ccccc2C1=O)C(C)C,46.4*,-19.4,-0.1,8.6,21.7
CC(=O)C(C(C)=O)C1(O)C(=O)c2ccccc2C1=O,70.1*,-13.6,57.7*,94.4*,78.1*
COc1ccc(NC(=O)c2ccc(Br)o2)cc1,40.5*,-2.6,-4.3,1.7,1.7
CC(Sc1nnc(-c2cccnc2)n1N)C(=O)NCCC1=CCCCC1 (stereo not given),62.6*,10.4,/,/,51.8*
